Key:
[1] = molecular target: T1, P2Y purinoceptor 1 (Homo sapiens, UniProt P47900); assay: Displacement of [125I]MRS2500 from human P2Y1R expressed in Sf9 cell membrane
Method in brief: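 Competition binding used membranes of Sf9 insect cells expressing hP2Y1R, with [125I]MRS2500 at approximately 0.2 nM.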

[2] = molecular target: T1, P2Y purinoceptor 1; assay: Antagonist activity at human P2Y1R expressed in human 1321N1 cells assessed as inhibition of 2-MeSADP-induced increase in intracellular calcium mobilization at 10 uM; format: functional, cell-based
Method in brief: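 hP2Y1R-expressing 1321N1 cells were kept in DMEM with 5% FBS and geneticin, grown overnight to about 60–80% confluency, and loaded with Calcium 4 dye for 1 h at room temperature without washing. Test compound at 10 µM was added 20 min before 2-MeSADP (30 nM; curves 10−9–10−5 M). Read-out was fluorescence (ex 485/em 525 nm), peak minus basal, in triplicate.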

[3] = molecular target: T1, P2Y purinoceptor 1; assay: Displacement of [125I]MRS2500 from human P2Y1R expressed in Sf9 cell membrane at 20 uM
Method in brief: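 Binding screen used hP2Y1R-expressing Sf9 cell membranes and about 0.2 nM [125I]MRS2500. Each test compound was applied at 20 µM, and the value is percent inhibition of specific radioligand binding.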

[4] = molecular target: T1, P2Y purinoceptor 1; assay: Antagonist activity at human P2Y1R expressed in human 1321N1 cells assessed as inhibition of 2-MeSADP-induced increase in intracellular inositol phosphate generation; format: functional, cell-based
Method in brief: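 In 1321N1 cells stably expressing hP2Y1R, cells were labeled 18–24 h at 37°C with 2-[3H]myo-inositol in inositol-free DMEM. Agonist-stimulated [3H]inositol phosphate accumulation was measured over 10 min at 37°C with 10 mM LiCl. Total inositol phosphates were separated by anion-exchange chromatography. IC50 is the mean of 3 independent concentration-effect curves.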

T1 sequence (P47900 whole entry): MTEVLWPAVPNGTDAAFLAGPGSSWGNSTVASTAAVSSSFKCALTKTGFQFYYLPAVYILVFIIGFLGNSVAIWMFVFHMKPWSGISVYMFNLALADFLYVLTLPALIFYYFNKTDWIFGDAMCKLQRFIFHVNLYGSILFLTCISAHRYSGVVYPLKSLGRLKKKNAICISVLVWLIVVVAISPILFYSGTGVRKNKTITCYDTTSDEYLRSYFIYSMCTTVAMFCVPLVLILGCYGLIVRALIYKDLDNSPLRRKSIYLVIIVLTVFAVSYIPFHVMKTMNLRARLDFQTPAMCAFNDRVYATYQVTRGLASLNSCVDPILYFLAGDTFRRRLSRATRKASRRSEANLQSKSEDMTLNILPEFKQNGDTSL

SMILES	Ki [1] [µM]	inhibition [2] [%]	inhibition [3] [%]	IC50 [4] [µM]
Cc1noc(NS(=O)(=O)c2ccc(NC(=O)Nc3cc(F)cc(F)c3)cc2)c1C	≥ 100	10.2		
CCc1nnc(NS(=O)(=O)c2ccc(NC(=O)Nc3ccc(C(F)(F)F)cc3)cc2)s1	10			
CN(C)CCCN(C(=O)c1ccco1)c1nc2cc3c(cc2s1)OCO3			40	
COc1ccc(S(=O)(=O)Nc2ccc3c(c2)C(=O)Nc2ccccc2O3)cc1OC			20	
Cn1c(=O)[nH]c(=O)c2nc(NCCCO)n(CC(O)COc3ccccc3)c21 (configuration not stated)			20	
COc1ccc(NC(=O)Nc2ccc(S(=O)(=O)Nc3onc(C)c3C)cc2)cc1OC		9.1	< 10	
Cn1nnc2c(Cc3ccc(S(N)(=O)=O)cc3)ncnc21			20	
Cc1noc(NS(=O)(=O)c2ccc(NC(=O)Nc3ccccc3)cc2)c1C		< 5	< 10	
Cc1noc(NS(=O)(=O)c2ccc(NC(=O)Nc3ccc(Cl)c(Cl)c3)cc2)c1C	13	36.8		0.14
O=C(CSC1=NC(=O)N(CCCN2CCOCC2)C2CCCC12)Nc1ccc2c(c1)OCO2 (configuration not stated)			20	
COc1cc(NS(=O)(=O)c2ccc(NC(=O)Nc3cccc(Cl)c3)cc2)nc(OC)n1	6			
Cc1noc(NS(=O)(=O)c2ccc(NC(=O)Nc3cccc(Cl)c3)cc2)c1C	≥ 100	21.7		
Cc1noc(NS(=O)(=O)c2ccc(NC(=O)Nc3ccc(C(F)(F)F)cc3)cc2)c1C	45	32.7		
Cc1ccc(NC(=O)Nc2ccc(S(=O)(=O)Nc3onc(C)c3C)cc2)cc1C		9.4	< 10	0.13
Cc1cc(NC(=O)CSc2ccc3nnc(CCNS(=O)(=O)c4ccccc4)n3n2)no1			20	
Cc1noc(NS(=O)(=O)c2ccc(NC(=O)Nc3cc(Cl)cc(Cl)c3)cc2)c1C	27	17.6		
Cc1noc(NS(=O)(=O)c2ccc(NC(=O)Nc3ccc(F)c(Cl)c3)cc2)c1C	42	31.3		
Cc1noc(NS(=O)(=O)c2ccc(NC(=O)Nc3ccc(F)c(F)c3)cc2)c1C		11.3	< 10	
CC1=C2C(=O)NC(SCC(=O)Nc3ccc(S(=O)(=O)NCCCC(=O)O)cc3)=NC2SC1C(=O)O (configuration not stated)			30	
COc1ccc(S(=O)(=O)NCC(c2ccc3c(c2)OCO3)N2CCN(C)CC2)cc1OC (configuration not stated)			20	
